Measurements as given in ChEMBL document CHEMBL3585325, “Discovery of (1R,2S)-2-{[(2,4-Dimethylpyrimidin-5-yl)oxy]methyl}-2-(3-fluorophenyl)-N-(5-fluoropyridin-2-yl)cyclopropanecarboxamide (E2006): A Potent and Efficacious Oral Orexin Receptor Antagonist” (J Med Chem, 2015).

Columns and labels:
Mus musculus [1] = assay: Sleep promoting activity in C57BL/6NCrlCrlj mouse assessed as increase in REM sleep at 30 mg/kg, po administered immediately prior to beginning of dark cycle measured during first 3 hrs after drug administration by electroencephalogram/electromyogram analysis (reference value: 0.6 min); assay type: functional
Outline: (§1)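 Male C57BL/6NCrlCrlj mice implanted with EEG/EMG electrodes were dosed orally in 10% Cremophor EL, 5% DMSO in saline just before lights-off (ZT12) and recorded from ZT12 to ZT20. Group sizes were n=6 dosed and n=7 vehicle. Stages were scored by software with blinded visual confirmation; cumulative first-3-h times are mean with SEM. Dunnett's test was run after one-way ANOVA.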

Mus musculus [2] = assay: Sleep promoting activity in C57BL/6NCrlCrlj mouse assessed as increase in non-REM sleep at 30 mg/kg, po administered immediately prior to beginning of dark cycle measured during first 3 hrs after drug administration by electroencephalogram/electromyogram analysis (reference value: 62.6 min); assay type: functional; outline: as §1
[3] = target: T1, Orexin/Hypocretin receptor type 1 (Homo sapiens, UniProt O43613); assay: Binding affinity to human OX1R expressed in HEK-293 cells assessed as inhibition of orexin A-induced calcium accumulation by FLIPR assay; assay type: cell-based, HEK293
T1 sequence (O43613 whole entry): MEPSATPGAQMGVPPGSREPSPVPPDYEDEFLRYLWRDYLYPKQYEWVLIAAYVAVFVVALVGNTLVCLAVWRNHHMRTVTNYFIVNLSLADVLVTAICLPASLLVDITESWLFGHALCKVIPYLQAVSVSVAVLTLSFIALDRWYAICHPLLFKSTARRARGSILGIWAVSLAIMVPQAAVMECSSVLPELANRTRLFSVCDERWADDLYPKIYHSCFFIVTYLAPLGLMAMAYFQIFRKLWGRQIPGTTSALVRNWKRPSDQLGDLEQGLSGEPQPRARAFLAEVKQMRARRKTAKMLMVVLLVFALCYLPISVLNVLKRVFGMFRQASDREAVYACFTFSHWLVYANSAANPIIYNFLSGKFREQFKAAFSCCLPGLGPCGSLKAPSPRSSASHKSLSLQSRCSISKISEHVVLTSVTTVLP
Outline: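 HEK-293 cells expressing human OX1R, seeded at 16000 cells/well and grown overnight at 37 °C, then loaded with Calcium 4 dye in HEPES buffer with 0.1% BSA (1 h at 37 °C, 15 min at RT). Compound was equilibrated 30 min at RT before orexin-A was added. Fluorescence read at ex 480/em 540 nm on FDSS6000; response taken as peak/baseline ratio. Orexin-A EC50 was determined in each experiment.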

[4] = Plasma clearance in C57BL/6NCrlCrlj mouse at 1 mg/kg, iv by LC-MS/MS analysis; assay type: ADME, organism-based
Outline: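 Male C57BL/6NCrlCrlj mice dosed intravenously at 1 mg/kg in 10% DMSO in water. Blood was taken from the tail vein at set time points and spun to plasma. Concentrations were measured by LC-MS/MS (MRM, positive mode) against a 1/x²-weighted standard curve with internal standard. Parameters came from noncompartmental analysis.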

[5] = Oral bioavailability in C57BL/6NCrlCrlj mouse at 10 mg/kg by LC-MS/MS analysis; assay type: ADME, organism-based; settings: in vivo
Outline: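 Oral dose of 10 mg/kg in 10% Cremophor EL, 5% DMSO in saline; intravenous reference of 1 mg/kg in 10% DMSO in water; male C57BL/6NCrlCrlj mice. Tail-vein plasma was quantified by LC-MS/MS. F% = (mean AUC0–inf po/dose po)/(mean AUC0–inf iv/dose iv) × 100.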

CYP3A = CYP3A (Homo sapiens, UniProt P08684+P20815+P24462+Q9HB55); assay: Inhibition of CYP3A in human liver microsomes assessed as enzyme activity using midazolam as substrate incubated for 30 mins prior to substrate addition for 10 mins by LC-MS/MS analysis; assay type: ADME; settings: probe midazolam
Outline: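 Compound preincubated 30 min at 37 °C with human liver microsomes (0.2 mg/mL), with or without an NADPH-generating system. The mix was diluted 10-fold into a marker-substrate cocktail plus NADPH system and incubated 10 min at 37 °C. Marker metabolites were measured by LC-MS/MS; residual activity with NADPH was expressed relative to without.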

[6] = target: Voltage-gated inwardly rectifying potassium channel KCNH2 (Homo sapiens, UniProt Q12809); assay: Inhibition of human ERG
Chain of Voltage-gated inwardly rectifying potassium channel KCNH2 (Q12809 whole entry): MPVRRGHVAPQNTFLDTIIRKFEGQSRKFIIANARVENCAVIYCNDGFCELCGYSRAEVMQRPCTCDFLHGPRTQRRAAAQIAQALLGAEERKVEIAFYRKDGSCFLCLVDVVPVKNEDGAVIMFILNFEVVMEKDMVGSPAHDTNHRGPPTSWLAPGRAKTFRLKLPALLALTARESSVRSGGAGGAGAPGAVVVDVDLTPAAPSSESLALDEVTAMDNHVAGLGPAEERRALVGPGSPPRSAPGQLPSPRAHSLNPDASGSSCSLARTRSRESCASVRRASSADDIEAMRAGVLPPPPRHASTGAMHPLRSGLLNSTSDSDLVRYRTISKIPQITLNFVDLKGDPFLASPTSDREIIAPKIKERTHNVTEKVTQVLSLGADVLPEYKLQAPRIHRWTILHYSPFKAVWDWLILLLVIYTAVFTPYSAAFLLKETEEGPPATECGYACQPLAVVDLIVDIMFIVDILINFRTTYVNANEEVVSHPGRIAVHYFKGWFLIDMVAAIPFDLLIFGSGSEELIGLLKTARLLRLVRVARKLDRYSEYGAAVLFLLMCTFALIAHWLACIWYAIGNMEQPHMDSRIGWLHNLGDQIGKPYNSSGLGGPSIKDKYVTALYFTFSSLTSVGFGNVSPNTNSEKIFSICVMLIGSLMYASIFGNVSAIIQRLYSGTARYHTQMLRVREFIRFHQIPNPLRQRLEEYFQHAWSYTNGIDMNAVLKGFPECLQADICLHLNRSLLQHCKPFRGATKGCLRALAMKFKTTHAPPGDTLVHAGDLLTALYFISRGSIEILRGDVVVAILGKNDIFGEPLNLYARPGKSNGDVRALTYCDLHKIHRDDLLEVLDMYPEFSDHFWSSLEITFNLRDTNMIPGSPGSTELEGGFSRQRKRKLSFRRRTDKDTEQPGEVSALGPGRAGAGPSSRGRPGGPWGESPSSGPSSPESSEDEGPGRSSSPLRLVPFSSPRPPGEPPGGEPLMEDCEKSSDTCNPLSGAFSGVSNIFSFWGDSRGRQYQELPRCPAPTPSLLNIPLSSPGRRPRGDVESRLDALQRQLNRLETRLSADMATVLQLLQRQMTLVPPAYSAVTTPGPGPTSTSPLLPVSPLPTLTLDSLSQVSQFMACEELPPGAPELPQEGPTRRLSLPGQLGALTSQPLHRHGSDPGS

Cc1ncc(OC[C@@]2(c3cccc(F)c3)C[C@H]2C(=O)Nc2ccc(F)cn2)c(C)n1 [LEMBOREXANT]
Time (Mus musculus [1]): 9.3 min | Time (Mus musculus [2]): 95.5 min | Ki [3]: 0.0057 µM | clearance [4]: 17.7 mL/min/kg | bioavailability [5]: 18.5% | IC50 at 30 min (CYP3A): > 20 µM | IC50 [6]: 6.1 µM
